In ChEMBL document CHEMBL3085721, “Nonhydrolyzable ATP analogues as selective inhibitors of human NPP1: a combined computational/experimental study” (J Med Chem, 2013) one finds inhibition data, which are given here for 5 molecules.

Experiment [1] concerns the target T1, Ectonucleoside triphosphate diphosphohydrolase 1 (Homo sapiens) (UniProt P49961).
T1 sequence (whole entry): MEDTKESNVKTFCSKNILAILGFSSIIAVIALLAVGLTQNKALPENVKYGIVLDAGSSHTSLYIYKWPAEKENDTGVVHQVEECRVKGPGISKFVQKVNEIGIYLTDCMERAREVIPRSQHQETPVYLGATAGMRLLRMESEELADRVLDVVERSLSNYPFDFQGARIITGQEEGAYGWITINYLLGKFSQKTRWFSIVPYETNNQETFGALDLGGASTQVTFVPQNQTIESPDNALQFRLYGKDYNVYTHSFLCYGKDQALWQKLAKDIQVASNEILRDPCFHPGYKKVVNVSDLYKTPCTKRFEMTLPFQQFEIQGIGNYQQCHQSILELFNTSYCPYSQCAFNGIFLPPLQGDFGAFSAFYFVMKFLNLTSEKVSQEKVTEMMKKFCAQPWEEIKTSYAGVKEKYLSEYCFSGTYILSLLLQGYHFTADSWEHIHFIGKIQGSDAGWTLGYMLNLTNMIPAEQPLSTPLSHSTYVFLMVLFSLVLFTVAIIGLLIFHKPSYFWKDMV
Description: Inhibition of human NTPDase1 assessed as amount of inorganic phosphate released using ATP as the substrate preincubated at 100 uM for 3 mins before substrate addition after 15 mins by malachite green reagent method. The method in brief: (§1)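 Crude extracts of COS-7 cells transiently transfected with human NTPDase1, -2, -3 or -8, preincubated 3 min at 37 °C in Tris-Ringer medium pH 7.4 with analogue (final 100 μM). Started with 100 μM ATP, stopped after 15 min with malachite green; released Pi read at 630 nm. ATP alone set as 100%. Mean ± SD of 3−6 experiments in triplicate.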

Experiment [2] addresses T2, Ectonucleoside triphosphate diphosphohydrolase 8 (Homo sapiens) (UniProt Q5MY95).
T2 sequence (whole entry): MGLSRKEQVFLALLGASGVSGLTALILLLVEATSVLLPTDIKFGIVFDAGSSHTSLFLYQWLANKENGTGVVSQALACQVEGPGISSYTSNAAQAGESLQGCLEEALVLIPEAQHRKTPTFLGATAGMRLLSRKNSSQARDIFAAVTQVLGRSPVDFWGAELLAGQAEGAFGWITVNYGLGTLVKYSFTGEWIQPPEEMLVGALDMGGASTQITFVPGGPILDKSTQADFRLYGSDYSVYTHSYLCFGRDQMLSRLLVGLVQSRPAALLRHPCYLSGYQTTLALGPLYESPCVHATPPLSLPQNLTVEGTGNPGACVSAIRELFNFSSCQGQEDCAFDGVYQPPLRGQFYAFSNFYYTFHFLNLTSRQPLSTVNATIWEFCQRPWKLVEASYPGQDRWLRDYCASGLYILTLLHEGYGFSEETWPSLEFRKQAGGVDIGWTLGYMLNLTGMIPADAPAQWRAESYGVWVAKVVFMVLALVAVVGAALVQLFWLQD
Nature of the experiment: Inhibition of human NTPDase8 assessed as amount of inorganic phosphate released using ATP as the substrate preincubated at 100 uM for 3 mins before substrate addition after 15 mins by malachite green reagent method. The method in brief:
as §1

The target in experiment [3] is T3, Ectonucleoside triphosphate diphosphohydrolase 2 (Homo sapiens) (UniProt Q9Y5L3).
T3 sequence (whole entry): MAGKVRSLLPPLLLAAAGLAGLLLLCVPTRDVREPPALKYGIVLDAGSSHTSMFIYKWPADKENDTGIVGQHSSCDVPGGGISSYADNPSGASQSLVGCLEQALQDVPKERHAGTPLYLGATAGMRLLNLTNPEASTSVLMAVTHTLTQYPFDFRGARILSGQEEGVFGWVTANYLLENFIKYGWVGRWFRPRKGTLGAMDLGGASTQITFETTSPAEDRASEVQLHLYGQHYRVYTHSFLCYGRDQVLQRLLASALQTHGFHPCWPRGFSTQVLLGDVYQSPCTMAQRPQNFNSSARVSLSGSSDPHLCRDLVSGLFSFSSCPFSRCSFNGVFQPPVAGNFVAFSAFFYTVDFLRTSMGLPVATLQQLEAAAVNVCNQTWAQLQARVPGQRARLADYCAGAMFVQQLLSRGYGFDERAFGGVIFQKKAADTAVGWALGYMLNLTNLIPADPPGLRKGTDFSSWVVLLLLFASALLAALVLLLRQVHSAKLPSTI
Nature of the experiment: Inhibition of human NTPDase2 assessed as amount of inorganic phosphate released using ATP as the substrate preincubated at 100 uM for 3 mins before substrate addition after 15 mins by malachite green reagent method. Put shortly:
as §1

Experiment [4] has as its target T4, Ectonucleotide pyrophosphatase/phosphodiesterase family member 3 (Homo sapiens) (UniProt O14638).
T4 sequence (whole entry): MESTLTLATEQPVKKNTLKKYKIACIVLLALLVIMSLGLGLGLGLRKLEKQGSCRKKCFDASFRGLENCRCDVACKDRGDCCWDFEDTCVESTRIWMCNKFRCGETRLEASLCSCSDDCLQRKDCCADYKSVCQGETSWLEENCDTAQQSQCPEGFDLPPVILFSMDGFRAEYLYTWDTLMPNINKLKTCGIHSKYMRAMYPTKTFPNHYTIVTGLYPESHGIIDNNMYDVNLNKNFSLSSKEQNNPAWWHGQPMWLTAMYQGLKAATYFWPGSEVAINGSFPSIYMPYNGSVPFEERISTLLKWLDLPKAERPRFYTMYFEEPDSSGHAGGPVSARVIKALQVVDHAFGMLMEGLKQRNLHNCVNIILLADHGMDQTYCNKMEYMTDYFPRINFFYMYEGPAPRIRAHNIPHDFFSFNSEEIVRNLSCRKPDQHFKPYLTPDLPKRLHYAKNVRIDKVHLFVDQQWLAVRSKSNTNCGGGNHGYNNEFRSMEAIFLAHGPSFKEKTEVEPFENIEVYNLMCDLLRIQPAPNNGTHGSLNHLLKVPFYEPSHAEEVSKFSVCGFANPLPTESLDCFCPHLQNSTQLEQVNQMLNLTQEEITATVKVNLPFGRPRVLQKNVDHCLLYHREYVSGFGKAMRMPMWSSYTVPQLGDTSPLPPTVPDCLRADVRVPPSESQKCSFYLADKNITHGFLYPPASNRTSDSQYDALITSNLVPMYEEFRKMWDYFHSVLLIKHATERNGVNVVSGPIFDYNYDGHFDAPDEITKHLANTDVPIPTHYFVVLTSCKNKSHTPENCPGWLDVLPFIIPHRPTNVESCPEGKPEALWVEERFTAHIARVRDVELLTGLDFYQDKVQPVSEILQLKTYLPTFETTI
Description: Inhibition of NPP3 in human HTB-85 cells assessed as production of p-nitrophenol using pnp-TMP at 100 uM measured after 20 mins by spectrophotometry. It counts as cell-based. Put shortly:
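Intact osteocarcinoma HTB85 (SaOS-2) cells in 24-well plates, 0.5 mL incubation mixture, analogue and pnp-TMP each at 100 μM. After 20 min an aliquot was read for p-nitrophenol at 410 nm. Substrate alone set as 100%. Mean ± SD of three experiments in triplicate.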

On to `B[P@@](=O)(OC[C@H]1O[C@@H](n2cnc3c(N)nc(SC)nc32)[C@H](O)[C@@H]1O)OP(=O)(O)C(F)(F)P(=O)(O)O`, for which the values for the inhibition in experiment [1], in experiment [2] and in experiment [3] were 50%, 30% and 50%, respectively.

`B[P@@](=O)(OC[C@H]1O[C@@H](n2cnc3c(N)ncnc32)[C@H](O)[C@@H]1O)OP(=O)(O)CP(=O)(O)O`: the inhibition in experiment [1] was less than 18%; in experiment [2], less than 18%; in experiment [4], 90%; in experiment [3], less than 18%.

In the case of `CSc1nc(N)c2ncn([C@@H]3O[C@H](COP(=O)(O)C(F)(F)P(=O)(O)O)[C@@H](O)[C@H]3O)c2n1`, the inhibition was less than 18% in experiment [1], less than 18% in experiment [2], 41% in experiment [4] and less than 18% in experiment [3].

Consider `B[P@](=O)(OC[C@H]1O[C@@H](n2cnc3c(N)ncnc32)[C@H](O)[C@@H]1O)OP(=O)(O)CP(=O)(O)O`, for which the inhibition in experiment [1] was less than 18%; in experiment [2] it was less than 18%; in experiment [4], 41%; in experiment [3], less than 18%.

As to `B[P@](=O)(OC[C@H]1O[C@@H](n2cnc3c(N)nc(SC)nc32)[C@H](O)[C@@H]1O)OP(=O)(O)CP(=O)(O)O`, the inhibition is less than 18% in experiment [1], less than 18% in experiment [2], 90% in experiment [4] and less than 18% in experiment [3].
